Assay results taken from ChEMBL document CHEMBL1144782, “Isoindolo[2,1-a]quinoxaline derivatives, novel potent antitumor agents with dual inhibition of tubulin polymerization and topoisomerase I” (2008).

What follows are molecules tested on CCRF-CEM (assay: Growth inhibition of human CEM cells after 72 hrs by MTT assay). Details: not given.
Type: functional
Method in brief: (§1)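 Growth inhibition by MTT after 72 h incubation. Resistant sublines: LoVoDoxo and MCF-7 MDR were kept in 0.1 µg/mL doxorubicin; CEMVbl-100 was selected against vinblastine. GI50 given as mean ± SEM of three independent experiments. Resistance index is resistant-line GI50 over parental GI50.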

Row | SMILES | GI50 [µM]
1 | O=c1[nH]c2ccccc2n2cc3ccccc3c12 | 4.7

Each molecule was assayed on NCI-H23 (assay: Antitumor activity against human NCI-H23 cells). Details: not given.
Type: functional
Method in brief: (§2)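 Run by the NCI in its in vitro disease-oriented screen of about 60 human tumour cell lines. For each line it reports pGI50 (50% net growth inhibition), pTGI (total growth inhibition) and pLC50 (50% net cell death), each as –log molar concentration. Where an effect was not reached within the tested range, the highest tested concentration was used.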

Row | SMILES | GI50 [µM] | LC50 (50% net cell kill) [µM]
2 | O=c1[nH]c2ccccc2n2cc3ccccc3c12 | 11.2 | > 100

Same assay, conditions: read-out: pTGI (converted)

Row | SMILES | TGI [µM]
3 | O=c1[nH]c2ccccc2n2cc3ccccc3c12 | 36.3

These molecules were tested on NCI-H460 (assay: Antitumor activity against human NCI-H460 cells). Details: not given.
Type: functional
Method in brief: as §2

Row | SMILES | GI50 [µM]
4 | O=c1[nH]c2ccccc2n2cc3ccccc3c12 | 7.76

Same assay, conditions: read-out: Log LC50 (the source's name) (converted)

Row | SMILES | CC50 [µM]
5 | O=c1[nH]c2ccccc2n2cc3ccccc3c12 | > 100

Same assay, conditions: read-out: pTGI (converted)

Row | SMILES | TGI [µM]
6 | O=c1[nH]c2ccccc2n2cc3ccccc3c12 | > 100

These molecules were tested on NCI-H226 (assay: Antitumor activity against human NCI-H226 cells). Details: not given.
Type: functional
Method in brief: as §2

Row | SMILES | GI50 [µM] | LC50 (50% net cell kill) [µM]
7 | O=c1[nH]c2ccccc2n2cc3ccccc3c12 | 2.88 | 55

Same assay, conditions: read-out: pTGI (converted)

Row | SMILES | TGI [µM]
8 | O=c1[nH]c2ccccc2n2cc3ccccc3c12 | 13.8

What follows are molecules tested on HT-29 (assay: Antitumor activity against human HT29 cells). Details: not given.
Type: functional
Method in brief: as §2

Row | SMILES | GI50 [µM] | LC50 [µM]
9 | O=c1[nH]c2ccccc2n2cc3ccccc3c12 | 4.37 | > 100

Same assay, conditions: read-out: pTGI (converted)

Row | SMILES | TGI [µM]
10 | O=c1[nH]c2ccccc2n2cc3ccccc3c12 | > 100

The molecules below were run on CCRF-CEM (assay: Antitumor activity against human CCRF-CEM cells). Details: not given.
Type: functional
Method in brief: as §2

Row | SMILES | GI50 [µM] | LC50 [µM]
11 | O=c1[nH]c2ccccc2n2cc3ccccc3c12 | 5.89 | > 100

Same assay, conditions: read-out: pTGI (converted)

Row | SMILES | TGI [µM]
12 | O=c1[nH]c2ccccc2n2cc3ccccc3c12 | 60.3

What follows are molecules tested on CCRF-CEM (assay: Growth inhibition of human vinblastine-resistant CEM cells after 72 hrs by MTT assay). Details: not given.
Type: functional
Method in brief: as §1

Row | SMILES | GI50 [µM]
13 | O=c1[nH]c2ccccc2n2cc3ccccc3c12 | 3.8

Each molecule was assayed on UO-31 (assay: Antitumor activity against human UO31 cells). Details: not given.
Type: functional
Method in brief: (§3)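 NCI 60-cell-line screen. Parameters were GI50 (50% net growth inhibition), TGI and LC50, each reported as –log molar concentration. Where an effect was not reached within the tested range, the highest tested concentration was used in the calculation.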

Row | SMILES | GI50 [µM]
14 | O=c1[nH]c2ccccc2n2cc3ccccc3c12 | 12.6

Same assay, conditions: read-out: Log LC50 (the source's name) (converted)

Row | SMILES | CC50 [µM]
15 | O=c1[nH]c2ccccc2n2cc3ccccc3c12 | 56.2

Same assay, conditions: read-out: pTGI (converted)

Row | SMILES | TGI [µM]
16 | O=c1[nH]c2ccccc2n2cc3ccccc3c12 | 26.9

What follows are molecules tested on UACC-62 (assay: Antitumor activity against human UACC62 cells). Details: not given.
Type: functional
Method in brief: as §3

Row | SMILES | GI50 [µM] | LC50 [µM]
17 | O=c1[nH]c2ccccc2n2cc3ccccc3c12 | 3.24 | 45.7

Same assay, conditions: read-out: pTGI (converted)

Row | SMILES | TGI [µM]
18 | O=c1[nH]c2ccccc2n2cc3ccccc3c12 | 15.8

These molecules were tested on U-251 (assay: Antitumor activity against human U251 cells). Details: not given.
Type: functional
Method in brief: as §3

Row | SMILES | GI50 [µM]
19 | O=c1[nH]c2ccccc2n2cc3ccccc3c12 | 3.24

Same assay, conditions: read-out: Log LC50 (the source's name) (converted)

Row | SMILES | CC50 [µM]
20 | O=c1[nH]c2ccccc2n2cc3ccccc3c12 | 70.8

Same assay, conditions: read-out: pTGI (converted)

Row | SMILES | TGI [µM]
21 | O=c1[nH]c2ccccc2n2cc3ccccc3c12 | 13.5

These molecules were tested on ACHN (assay: Antitumor activity against human ACHN cells). Details: not given.
Type: functional
Method in brief: as §2

Row | SMILES | GI50 [µM] | LC50 (50% net cell kill) [µM]
22 | O=c1[nH]c2ccccc2n2cc3ccccc3c12 | 1.82 | 34.7

Same assay, conditions: read-out: pTGI (converted)

Row | SMILES | TGI [µM]
23 | O=c1[nH]c2ccccc2n2cc3ccccc3c12 | 7.24

The molecules below were run on SF-268 (assay: Cell viability against human SF268 cells at 10 uM). Details: not given.
Type: functional

Row | SMILES | Activity [%]
24 | O=c1[nH]c2ccccc2n2cc3ccccc3c12 | 9

What follows are molecules tested on Hs-578T (assay: Antitumor activity against human HS578T cells). Details: not given.
Type: functional
Method in brief: as §2

Row | SMILES | GI50 [µM]
25 | O=c1[nH]c2ccccc2n2cc3ccccc3c12 | 0.525

Same assay, conditions: read-out: Log LC50 (the source's name) (converted)

Row | SMILES | CC50 [µM]
26 | O=c1[nH]c2ccccc2n2cc3ccccc3c12 | > 100

Same assay, conditions: read-out: pTGI (converted)

Row | SMILES | TGI [µM]
27 | O=c1[nH]c2ccccc2n2cc3ccccc3c12 | 34.7

These molecules were tested on T47D (assay: Antitumor activity against human T47D cells). Details: not given.
Type: functional
Method in brief: as §3

Row | SMILES | GI50 [µM] | LC50 [µM]
28 | O=c1[nH]c2ccccc2n2cc3ccccc3c12 | 7.41 | > 100

Same assay, conditions: read-out: pTGI (converted)

Row | SMILES | TGI [µM]
29 | O=c1[nH]c2ccccc2n2cc3ccccc3c12 | > 100

These molecules were tested on OVCAR-5 (assay: Antitumor activity against human OVCAR5 cells). Details: not given.
Type: functional
Method in brief: as §2

Row | SMILES | GI50 [µM] | LC50 (50% net cell death) [µM]
30 | O=c1[nH]c2ccccc2n2cc3ccccc3c12 | 10.5 | > 100

Same assay, conditions: read-out: pTGI (converted)

Row | SMILES | TGI [µM]
31 | O=c1[nH]c2ccccc2n2cc3ccccc3c12 | 35.5

The molecules below were run on BT-549 (assay: Antitumor activity against human BT549 cells). Details: not given.
Type: functional
Method in brief: as §2

Row | SMILES | GI50 [µM] | LC50 (50% net cell kill) [µM]
32 | O=c1[nH]c2ccccc2n2cc3ccccc3c12 | 19.1 | > 100

Same assay, conditions: read-out: pTGI (converted)

Row | SMILES | TGI [µM]
33 | O=c1[nH]c2ccccc2n2cc3ccccc3c12 | 64.6

Each molecule was assayed on SF-295 (assay: Antitumor activity against human SF295 cells). Details: not given.
Type: functional
Method in brief: as §2

Row | SMILES | GI50 [µM]
34 | O=c1[nH]c2ccccc2n2cc3ccccc3c12 | 17.8

Same assay, conditions: read-out: Log LC50 (the source's name) (converted)

Row | SMILES | CC50 [µM]
35 | O=c1[nH]c2ccccc2n2cc3ccccc3c12 | 70.8

Same assay, conditions: read-out: pTGI (converted)

Row | SMILES | TGI [µM]
36 | O=c1[nH]c2ccccc2n2cc3ccccc3c12 | 35.5

What follows are molecules tested on MOLT-4 (assay: Antitumor activity against human MOLT4 cells). Details: not given.
Type: functional
Method in brief: as §2

Row | SMILES | GI50 [µM] | LC50 [µM]
37 | O=c1[nH]c2ccccc2n2cc3ccccc3c12 | 3.63 | > 100

Same assay, conditions: read-out: pTGI (converted)

Row | SMILES | TGI [µM]
38 | O=c1[nH]c2ccccc2n2cc3ccccc3c12 | 8.71

What follows are molecules tested on TK-10 (assay: Antitumor activity against human TK10 cells). Details: not given.
Type: functional
Method in brief: as §3

Row | SMILES | GI50 [µM]
39 | O=c1[nH]c2ccccc2n2cc3ccccc3c12 | 20.4

Same assay, conditions: read-out: Log LC50 (the source's name) (converted)

Row | SMILES | CC50 [µM]
40 | O=c1[nH]c2ccccc2n2cc3ccccc3c12 | 66.1

Same assay, conditions: read-out: pTGI (converted)

Row | SMILES | TGI [µM]
41 | O=c1[nH]c2ccccc2n2cc3ccccc3c12 | 37.2

What follows are molecules tested on UACC-257 (assay: Antitumor activity against human UACC257 cells). Details: not given.
Type: functional
Method in brief: as §3

Row | SMILES | GI50 [µM] | LC50 [µM]
42 | O=c1[nH]c2ccccc2n2cc3ccccc3c12 | 15.1 | 72.4

Same assay, conditions: read-out: pTGI (converted)

Row | SMILES | TGI [µM]
43 | O=c1[nH]c2ccccc2n2cc3ccccc3c12 | 33.1

What follows are molecules tested on KM12 (assay: Antitumor activity against human KM12 cells). Details: not given.
Type: functional
Method in brief: as §2

Row | SMILES | GI50 [µM] | LC50 (50% net cell death) [µM]
44 | O=c1[nH]c2ccccc2n2cc3ccccc3c12 | 19.1 | 83.2

Same assay, conditions: read-out: pTGI (converted)

Row | SMILES | TGI [µM]
45 | O=c1[nH]c2ccccc2n2cc3ccccc3c12 | 39.8

Each molecule was assayed on HOP-62 (assay: Antitumor activity against human HOP62 cells). Details: not given.
Type: functional
Method in brief: as §2

Row | SMILES | GI50 [µM] | LC50 (50% net cell death) [µM]
46 | O=c1[nH]c2ccccc2n2cc3ccccc3c12 | 4.37 | 52.5

Same assay, conditions: read-out: pTGI (converted)

Row | SMILES | TGI [µM]
47 | O=c1[nH]c2ccccc2n2cc3ccccc3c12 | 17.8

Each molecule was assayed on OVCAR-8 (assay: Antitumor activity against human OVCAR8 cells). Details: not given.
Type: functional
Method in brief: as §2

Row | SMILES | GI50 [µM] | LC50 (50% net cell death) [µM]
48 | O=c1[nH]c2ccccc2n2cc3ccccc3c12 | 5.25 | > 100

Same assay, conditions: read-out: pTGI (converted)

Row | SMILES | TGI [µM]
49 | O=c1[nH]c2ccccc2n2cc3ccccc3c12 | 33.1

What follows are molecules tested on SW-620 (assay: Antitumor activity against human SW620 cells). Details: not given.
Type: functional
Method in brief: as §3

Row | SMILES | GI50 [µM]
50 | O=c1[nH]c2ccccc2n2cc3ccccc3c12 | 3.72

Same assay, conditions: read-out: Log LC50 (the source's name) (converted)

Row | SMILES | CC50 [µM]
51 | O=c1[nH]c2ccccc2n2cc3ccccc3c12 | > 100

Same assay, conditions: read-out: pTGI (converted)

Row | SMILES | TGI [µM]
52 | O=c1[nH]c2ccccc2n2cc3ccccc3c12 | > 100

These molecules were tested on MCF7 (assay: Growth inhibition of human multidrug-resistant MCF7 cells after 72 hrs by MTT assay). Details: MCF7, 72 h.
Type: functional
Method in brief: as §1

Row | SMILES | GI50 [µM]
53 | O=c1[nH]c2ccccc2n2cc3ccccc3c12 | 10.6

The molecules below were run on SR (assay: Antitumor activity against human SR cells). Details: not given.
Type: functional
Method in brief: as §3

Row | SMILES | GI50 [µM] | LC50 [µM]
54 | O=c1[nH]c2ccccc2n2cc3ccccc3c12 | 2.88 | > 100

Same assay, conditions: read-out: pTGI (converted)

Row | SMILES | TGI [µM]
55 | O=c1[nH]c2ccccc2n2cc3ccccc3c12 | 7.76
